For one assay, the system named is HepG2. The assay is described as follows: Cytotoxicity against human HepG2 cells after 5 days. Type of assay: functional. The settings on record: HepG2, 120 h. In outline: (§1)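 HepG2 and BHK21 cells were seeded, incubated 24 h at 37 °C, then exposed to twofold serial dilutions of compound. The value is CC50 (50% cytotoxic concentration), from at least two independent assays.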

The test system of assay [1] is Mycobacterium tuberculosis. The assay is described as follows: Antitubercular activity against Mycobacterium tuberculosis H37Rv ATCC 27294 assessed as intracellular ATP level after 5 days by luminescence assay. Type of assay: functional. In outline:
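Growth inhibition of M. tuberculosis H37Rv reported as MIC50. Compounds were dissolved in 90% DMSO (stock), twofold serially diluted in duplicate to 10 concentrations, and spotted into 384-well plates. Assays were run at least twice.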

Another assay relates to BHK-21. The assay is described as follows: Cytotoxicity against hamster BHK21 cells after 5 days. It counts as functional. Conditions: Mesocricetus auratus, BHK-21, 120 h. The essentials: as §1
The test system of assay [2] is Mycobacterium tuberculosis. The assay is described as follows: Antimycobacterial activity against Mycobacterium tuberculosis W4 assessed as intracellular ATP level after 5 days by luminescence assay. Type of assay: functional. Conditions: W4, 120 h.
The test system of assay [3] is Mycobacterium tuberculosis. The assay is described as follows: Antimycobacterial activity against Mycobacterium tuberculosis BE11677 assessed as intracellular ATP level after 5 days by luminescence assay. Type of assay: functional. The settings on record: BE11677, 120 h.
In assay [4] the test system is Mycobacterium tuberculosis. The assay is described as follows: Antimycobacterial activity against Mycobacterium tuberculosis TN1037 assessed as intracellular ATP level after 5 days by luminescence assay. Conditions: TN1037, 120 h. Type of assay: functional.
Assay [5] deals with Mycobacterium tuberculosis. The assay is described as follows: Antimycobacterial activity against clinical isolate of Mycobacterium tuberculosis TN675 assessed as intracellular ATP level after 5 days by luminescence assay. It counts as functional. The settings on record: TN675, 120 h.
The test system of assay [6] is Mycobacterium tuberculosis. The assay is described as follows: Antimycobacterial activity against Mycobacterium tuberculosis TN1051 assessed as intracellular ATP level after 5 days by luminescence assay. It counts as functional. Conditions: TN1051, 120 h.
Assay [7] deals with Mycobacterium tuberculosis. The assay is described as follows: Antimycobacterial activity against clinical isolate Mycobacterium tuberculosis TN994 assessed as intracellular ATP level after 5 days by luminescence assay. It counts as functional. The settings on record: TN994, 120 h.
Assay [8] deals with Mycobacterium tuberculosis. The assay is described as follows: Antimycobacterial activity against Mycobacterium tuberculosis TN3183 assessed as intracellular ATP level after 5 days by luminescence assay. It counts as functional. The settings on record: TN3183, 120 h.
Assay [9] has as its system Mycobacterium tuberculosis. The assay is described as follows: Antimycobacterial activity against Mycobacterium tuberculosis TN1040 assessed as intracellular ATP level after 5 days by luminescence assay. Type of assay: functional. The settings on record: TN1040, 120 h.
Assay [10] relates to Mycobacterium tuberculosis. The assay is described as follows: Antimycobacterial activity against Mycobacterium tuberculosis TN913 assessed as intracellular ATP level after 5 days by luminescence assay. Type of assay: functional. Conditions: TN913, 120 h.
Assay [11] has as its system Mycobacterium tuberculosis. The assay is described as follows: Antimycobacterial activity against Mycobacterium tuberculosis TN3979 assessed as intracellular ATP level after 5 days by luminescence assay. Type of assay: functional. The settings on record: TN3979, 120 h.
For assay [12], the system named is Mycobacterium tuberculosis. The assay is described as follows: Antimycobacterial activity against Mycobacterium tuberculosis AH9584 assessed as intracellular ATP level after 5 days by luminescence assay. Type of assay: functional. Conditions: AH9584, 120 h.
The test system of assay [13] is Mycobacterium tuberculosis. The assay is described as follows: Antimycobacterial activity against Mycobacterium tuberculosis E8133 assessed as intracellular ATP level after 5 days by luminescence assay. Conditions: E8133, 120 h.
The test system of assay [14] is Mycobacterium tuberculosis. The assay is described as follows: Antimycobacterial activity against Mycobacterium tuberculosis TN1008 assessed as intracellular ATP level after 5 days by luminescence assay. It counts as functional. Conditions: TN1008, 120 h.
Assay [15] concerns Mycobacterium tuberculosis. The assay is described as follows: Antimycobacterial activity against Mycobacterium tuberculosis TN4259 assessed as intracellular ATP level after 5 days by luminescence assay. Type of assay: functional. Conditions: TN4259, 120 h.
Assay [16] relates to Mycobacterium tuberculosis. The assay is described as follows: Antimycobacterial activity against Mycobacterium tuberculosis TN1082 assessed as intracellular ATP level after 5 days by luminescence assay. Type of assay: functional. The settings on record: TN1082, 120 h.
Assay [17] deals with Mycobacterium tuberculosis. The assay is described as follows: Antimycobacterial activity against Mycobacterium tuberculosis TN2524 assessed as intracellular ATP level after 5 days by luminescence assay. It counts as functional. Conditions: TN2524, 120 h.
In assay [18] the test system is Mycobacterium tuberculosis. The assay is described as follows: Antimycobacterial activity against Mycobacterium tuberculosis TN2351 assessed as intracellular ATP level after 5 days by luminescence assay. It counts as functional. The settings on record: TN2351, 120 h.
The mark [19] stands for this setting: Mycobacterium tuberculosis, H37Rv ATCC 27294, 120 h.

Broadly, the CC50 is the concentration giving 50% cytotoxicity. Low values mean harm at low concentration, high ones better tolerance by the cells. What is called MIC50 is the lowest concentration that inhibits either 50% of growth or 50% of the strains tested, depending on the study. As a reminder, the MIC is the lowest concentration that inhibits growth of the organism.

Molecules are shown by their SMILES. ≈ marks a conversion by molar mass, not a printed value.

Consider `ClCCCSc1nnc(COc2ccc(Cl)cc2Cl)o1`, for which the CC50 with HepG2 and in the assay on BHK-21 was over 50 µM in each case. For the same molecule, the MBC90 in assay [1] came to 2.5 µM (≈ 0.884 µg/mL). The MIC50 in assay [1] (setting [19]) was found to be 0.65 µM (≈ 0.23 µg/mL).

Take `CCCSc1nnc(COc2ccc(Cl)cc2Cl)o1`: the values for the CC50 in the assay on HepG2 and in the assay with BHK-21 were 19.3 µM and 13.8 µM, respectively. For the same molecule, the MBC90 in assay [1] was 2.5 µM (≈ 0.798 µg/mL). Also, the MIC50 in assay [1] (setting [19]) is 0.63 µM (≈ 0.201 µg/mL).

For `O=C(CCl)Sc1nnc(COc2ccc(Cl)cc2Cl)o1`, the MIC50 in [1] (setting [19]) is over 20 µM.

Turning to `ClCCCSc1nnc(Cc2ccc(Cl)cc2Cl)o1`, the CC50 in the assay on HepG2 and in the assay on BHK-21 was over 50 µM throughout. Moreover, in assay [1], the MBC90 turned out to be 5 µM (≈ 1.69 µg/mL). The MIC50 in assay [1] (setting [19]) came to 1.42 µM (≈ 0.479 µg/mL).

With `CCCSc1nnc(Cc2ccc(Cl)cc2Cl)o1`, the CC50 in the assay with HepG2 and with BHK-21 was over 50 µM each time. In addition, in [1], the MBC90 came to 5 µM (≈ 1.52 µg/mL). The MIC50 in assay [1] (setting [19]) came to 1.19 µM (≈ 0.361 µg/mL).

In the case of `O=C(CCl)Sc1nnc(Cc2ccc(Cl)cc2Cl)o1`, in assay [1] (setting [19]), the MIC50 came out at 9.67 µM (≈ 3.26 µg/mL).

On to `O=[N+]([O-])c1cccc(OCc2nnc(SCCCCl)o2)c1`, for which the CC50 with HepG2 and with BHK-21 was over 50 µM each time. Further, the MIC50 in [1] (setting [19]) came to 11.7 µM (≈ 3.86 µg/mL).

Turning to `CCCSc1nnc(COc2cccc([N+](=O)[O-])c2)o1`, the CC50 in the assay on HepG2 and in the assay with BHK-21 was over 50 µM throughout. Further, the MIC50 in [1] (setting [19]) is 8.52 µM (≈ 2.52 µg/mL).

For `O=C(CCl)Sc1nnc(COc2cccc([N+](=O)[O-])c2)o1`, in assay [1] (setting [19]), the MIC50 was over 20 µM.

As to `O=[N+]([O-])c1cccc(Cc2nnc(SCCCCl)o2)c1`, the cytotoxic concentration (CC50) in the assay with HepG2 and in the assay on BHK-21 was over 50 µM each time. Moreover, in [1] (setting [19]), the MIC50 was determined as 7.48 µM (≈ 2.35 µg/mL).

In the case of `CCCSc1nnc(Cc2cccc([N+](=O)[O-])c2)o1`, the CC50 in the assay on HepG2 and with BHK-21 was over 50 µM throughout. Also, the MIC50 in [1] (setting [19]) stood at 6.81 µM (≈ 1.9 µg/mL).

Turning to `O=C(CCl)Sc1nnc(Cc2cccc([N+](=O)[O-])c2)o1`, the MIC50 in assay [1] (setting [19]) was over 20 µM.

With `NNC(=O)c1ccncc1` [ISONIAZID], the MIC turned out to be 0.03 mg/L (≈ 0.219 µM) in assay [2]; 0.2 mg/L (≈ 1.46 µM) in assay [3]; 0.03 mg/L (≈ 0.219 µM) in assay [4]; 0.03 mg/L (≈ 0.219 µM) in assay [5]; 0.03 mg/L (≈ 0.219 µM) in [6]; 0.03 mg/L (≈ 0.219 µM) in assay [7]. Also, the MIC in assay [8] turned out to be 0.03 mg/L (≈ 0.219 µM); in assay [9], 0.03 mg/L (≈ 0.219 µM); in assay [10] it was 0.03 mg/L (≈ 0.219 µM); in assay [11], 0.06 mg/L (≈ 0.438 µM); in assay [12] it was 0.19 mg/L (≈ 1.39 µM); in [13], 0.08 mg/L (≈ 0.583 µM). Also, the MIC stood at 0.06 mg/L (≈ 0.438 µM) in assay [14]; 0.03 mg/L (≈ 0.219 µM) in assay [15]; 0.03 mg/L (≈ 0.219 µM) in assay [1] (setting [19]); 0.03 mg/L (≈ 0.219 µM) in assay [16]; 0.06 mg/L (≈ 0.438 µM) in assay [17]; 0.06 mg/L (≈ 0.438 µM) in [18]. Moreover, in assay [1] (setting [19]), the MIC50 stood at 0.03 µM (≈ 0.00411 µg/mL).
